# What was measured:
# [1] = tested on: ER(+) Ishikawa cells; test: Induction of alkaline phosphatase in Ishikawa cells; format: cell-based, human
# [2] = tested on: MCF-7 cells; conditions: cited from earlier work
# [3] = tested on: T47D/neo cells; test: ERE activation, luciferase reporter in T47D/neo cells; format: cell-based, human; conditions: read-out: EC50 ERE-luciferase activation, classical ER-dependent
# How it was run: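 T47D:A18/neo stable transfectants were grown in RPMI 1640 with 10% FBS and G418 (500 µg/mL), then held 3 days in phenol red-free, E2-depleted RPMI with G418. 8 × 10^6 cells were electroporated with ERE-tk-Luc (5 µg) plus pCMVβ β-gal (1 µg). The next day, test compound (10^-9–10^-7 mol/L), E2 (10^-9 mol/L) or ethanol vehicle was added for 18 h. Luciferase luminescence was normalized to β-gal.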
# [4] = format: in vitro ADME, human; conditions: four days
compound,measurement,setting,value
"NC[C@H]1O[C@@H]2O[C@H]3[C@H](O)[C@@H](O)[C@@H](O[C@H]4[C@H](O)[C@@H](O)[C@@H](O[C@H]5[C@H](O)[C@@H](O)[C@@H](O[C@H]6[C@H](O)[C@@H](O)[C@@H](O[C@H]7[C@H](O)[C@@H](O)[C@@H](O[C@H]8[C@H](O)[C@@H](O)[C@@H](O[C@H]1[C@H](O)[C@H]2O)O[C@@H]8CN)O[C@@H]7CN)O[C@@H]6CN)O[C@@H]5CN)O[C@@H]4CN)O[C@@H]3CN [ACD, Per-6-amino-6-deoxy-β-cyclodextrin]","Estrogenic activity, result in words",[1],inactive
17-beta estradiol [Compound E2],Potency of E2 relative to the E2–dendrimer conjugate,[2],3–4 orders of magnitude
"Per-6-(estradiol-17-(1H-1,2,3-triazol-4-yl))-6-deoxy-β-cyclodextrin [Compound 7EqCD]",EC50,[3],> 100 nM
same,Free EE2 in cell supernatant,"[4]; 7EqCD 10 nM, Ishikawa cells",< 50 pM
same,"Free estrogen (EE2 or E2) in cell supernatant, result in words",[4]; Ishikawa cell culture,EE2 was not observed above detection limits
"[N-]=[N+]=NC[C@H]1O[C@@H]2O[C@H]3[C@H](O)[C@@H](O)[C@@H](O[C@H]4[C@H](O)[C@@H](O)[C@@H](O[C@H]5[C@H](O)[C@@H](O)[C@@H](O[C@H]6[C@H](O)[C@@H](O)[C@@H](O[C@H]7[C@H](O)[C@@H](O)[C@@H](O[C@H]8[C@H](O)[C@@H](O)[C@@H](O[C@H]1[C@H](O)[C@H]2O)O[C@@H]8CN=[N+]=[N-])O[C@@H]7CN=[N+]=[N-])O[C@@H]6CN=[N+]=[N-])O[C@@H]5C/N=[NH+]\[NH-])O[C@@H]4CN=[N+]=[N-])O[C@@H]3CN=[N+]=[N-] [Compound 2, Per-6-azido-6-deoxy-β-cyclodextrin]","Estrogenic activity, result in words",[1],inactive

# From article PMC2906776 (Bioorganic & medicinal chemistry, 2009)
